# Measured values as given in ChEMBL document CHEMBL2163271, “Antitumor agents 295. E-ring hydroxylated antofine and cryptopleurine analogues as antiproliferative agents: design, synthesis, and mechanistic studies” (J Med Chem, 2012).
# Active and inactive are the calls of the source. The calls are words filed in the database; no cut-off is given here.
# How the values were obtained:
# KB = experiment: Cytotoxicity against human KB cells after 2 hrs by methylene blue staining-based spectrophotometric analysis; format: functional, cell-based
# DU-145 = experiment: Cytotoxicity against human DU145 cells after 2 hrs by methylene blue staining-based spectrophotometric analysis; format: functional, cell-based; details: DU-145, 2 h
# [1] = Cytotoxicity against human KBVIN cells overexpressing P-gp after 2 hrs by methylene blue staining-based spectrophotometric analysis; format: functional, cell-based
# A549 [2] = experiment: Cytotoxicity against human A549 cells after 2 hrs by methylene blue staining-based spectrophotometric analysis; format: functional, cell-based; details: A549, 2 h
# SK-BR-3 = experiment: Cytotoxicity against human SKBR3 cells after 2 hrs by methylene blue staining-based spectrophotometric analysis; format: functional, cell-based; details: SK-BR-3, 2 h
# [3] = Cytotoxicity against human CL1-5 cells assessed as cell viability after 48 hrs by SRB assay; format: functional, cell-based; details: CL1-5, 48 h
# Method in brief: (§1)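 Human NSCLC lines (CL1-0, CL1-5, PC9, PC9IR) exposed to increasing compound concentrations for 48 h. Growth read by sulforhodamine B (SRB) staining, with IC50 in nM taken from the dose-response.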
# MRC5 = experiment: Cytotoxicity against human MRC5 cells assessed as cell viability after 48 hrs by SRB assay; format: functional, cell-based; details: MRC5, 48 h
# A549 [4] = experiment: Downregulation of cyclin D protein expression in human A549 cells at 3.6 to 100 nM after 48 hrs by Western blot analysis; format: functional, cell-based
# [5] = Cytotoxicity against human CL1-0 cells assessed as cell viability after 48 hrs by SRB assay; format: functional, cell-based; details: CL1-0, 48 h; method in brief: as §1
# A549 [6] = experiment: Downregulation of beta-catenin protein expression in human A549 cells at 3.6 to 100 nM after 48 hrs by Western blot analysis
# A549 [7] = experiment: Downregulation of HSP90 protein expression in human A549 cells at 3.6 to 100 nM after 48 hrs by Western blot analysis; format: functional, cell-based
# Method in brief: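 A549 cells treated with graded compound concentrations for 48 h. Whole-cell extracts were immunoblotted with antibody against HSP90.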
# [8] = Cytotoxicity against human PC9IR cells assessed as cell viability after 48 hrs by SRB assay; format: functional, cell-based; method in brief: as §1
# HCT-8 = experiment: Cytotoxicity against human HCT8 cells after 2 hrs by methylene blue staining-based spectrophotometric analysis; format: functional, cell-based; details: HCT-8, 2 h
# PC-9 = experiment: Cytotoxicity against human PC9 cells assessed as cell viability after 48 hrs by SRB assay; format: functional, cell-based; details: PC-9, 48 h; method in brief: as §1
# A549 [9] = experiment: Cytotoxicity against human A549 cells assessed as cell viability after 48 hrs by SRB assay; format: functional, cell-based; details: A549, 48 h
# A549 [10] = experiment: Cytotoxicity against human A549 cells assessed as decrease in cell number at 60 nM after 48 hrs by inverted phase-contrast microscopy; format: functional, cell-based
# Method in brief: (§2)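 A549 cells exposed to a rising concentration series for 48 h, including 60 nM. Cells were viewed under an inverted phase-contrast microscope and photographed, and cell number and morphology were scored by eye.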
# A549 [11] = experiment: Downregulation of SAP18 mRNA expression in human A549 cells by microarray analysis relative to control; format: functional
# Method in brief: (§3)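 Gene expression profiling of treated versus untreated A549 cells, with pathways analysed in the MetaCore database.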
# A549 [12] = experiment: Downregulation of FBXW mRNA expression in human A549 cells by microarray analysis relative to control; format: functional; method in brief: as §3
# A549 [13] = experiment: Downregulation of myosin 5b mRNA expression in human A549 cells by microarray analysis relative to control; format: functional; method in brief: as §3
# A549 [14] = experiment: Downregulation of cAMP dependent PKA cat mRNA expression in human A549 cells by microarray analysis relative to control; format: functional; method in brief: as §3
# A549 [15] = experiment: Downregulation of PLAU mRNA expression in human A549 cells by microarray analysis relative to control; format: functional; method in brief: as §3
# A549 [16] = experiment: Downregulation of PI3K cat class 1A mRNA expression in human A549 cells by microarray analysis relative to control; format: functional; method in brief: as §3
# A549 [17] = experiment: Downregulation of Eps 15 mRNA expression in human A549 cells by microarray analysis relative to control; format: functional; method in brief: as §3
# A549 [18] = experiment: Upregulation of ubiquitin mRNA expression in human A549 cells by microarray analysis relative to control; format: functional; method in brief: as §3
# A549 [19] = experiment: Downregulation of syntazin 7 mRNA expression in human A549 cells by microarray analysis relative to control; format: functional; method in brief: as §3
# A549 [20] = experiment: Cytotoxicity against human A549 cells assessed as effect on cell morphology at 60 nM after 48 hrs by inverted phase-contrast microscopy; format: functional, cell-based; method in brief: as §2
# A549 [21] = experiment: Downregulation of XIAP mRNA expression in human A549 cells by microarray analysis relative to control; format: functional; method in brief: as §3
# A549 [22] = experiment: Downregulation of HSP90 expression in human A549 cells at 3.6 nM after 48 hrs by RT-PCR analysis; format: functional, cell-based
# Method in brief: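 A549 cells exposed at 3.6 nM for 48 h. Transcript levels were measured by RT-PCR and compared with untreated cells.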
# A549 [23] = experiment: Downregulation of CDK11 mRNA expression in human A549 cells by microarray analysis relative to control; format: functional; method in brief: as §3
# A549 [24] = experiment: Downregulation of PI3K reg class 1A mRNA expression in human A549 cells by microarray analysis relative to control; format: functional; method in brief: as §3
# A549 [25] = experiment: Downregulation of PLEKHA8 mRNA expression in human A549 cells by microarray analysis relative to control; format: functional; method in brief: as §3
# A549 [26] = experiment: Downregulation of collagen 4 mRNA expression in human A549 cells by microarray analysis relative to control; format: functional; method in brief: as §3
# A549 [27] = experiment: Downregulation of beta-catenin expression in human A549 cells at 3.6 nM after 48 hrs by RT-PCR analysis
# A549 [28] = experiment: Downregulation of FRS2 mRNA expression in human A549 cells by microarray analysis relative to control; format: functional; method in brief: as §3
# A549 [29] = experiment: Downregulation of PECALM mRNA expression in human A549 cells by microarray analysis relative to control; format: functional; method in brief: as §3
# A549 [30] = experiment: Downregulation of SKP2 mRNA expression in human A549 cells by microarray analysis relative to control; format: functional; method in brief: as §3
# A549 [31] = experiment: Downregulation of EEA1 mRNA expression in human A549 cells by microarray analysis relative to control; format: functional; method in brief: as §3
# A549 [32] = experiment: Downregulation of fibronectin mRNA expression in human A549 cells by microarray analysis relative to control; format: functional; method in brief: as §3
# A549 [33] = experiment: Downregulation of VTI1B mRNA expression in human A549 cells by microarray analysis relative to control; format: functional; method in brief: as §3
# A549 [34] = experiment: Downregulation of beta-catenin mRNA expression in human A549 cells by microarray analysis relative to control
# A549 [35] = experiment: Downregulation of SNAP-25 mRNA expression in human A549 cells by microarray analysis relative to control; format: functional; method in brief: as §3
# A549 [36] = experiment: Downregulation of HSP90 mRNA expression in human A549 cells by microarray analysis relative to control; format: functional; method in brief: as §3
# A549 [37] = experiment: Downregulation of rabaptin-5 mRNA expression in human A549 cells by microarray analysis relative to control; format: functional; method in brief: as §3
# A549 [38] = experiment: Downregulation of casein kinase 1 mRNA expression in human A549 cells by microarray analysis relative to control; format: functional; method in brief: as §3
# A549 [39] = experiment: Downregulation of DYRK2 mRNA expression in human A549 cells by microarray analysis relative to control; format: functional; method in brief: as §3
structure (smiles),measurement,setting,value
COc1ccc2c3c(c4cc(OC)c(OC)cc4c2c1)C[C@H]1[C@H](O)CCN1C3,IC50,KB,500 nM
same,IC50,DU-145,850 nM
same,IC50,[1],640 nM
same,IC50,A549 [2],270 nM
COc1ccc2c3c(c4cc(OC)c(OC)cc4c2c1)C[C@H]1[C@H](O)CCCN1C3,IC50,KB,300 nM
same,IC50,DU-145,200 nM
same,IC50,[1],120 nM
same,IC50,A549 [2],69 nM
COc1ccc2c3c(c4cc(OC)c(OC)cc4c2c1)C[C@H]1CCCN1C3 [(-)-ANTOFINE],IC50,[1],25 nM
COc1ccc2c3c(c4cc(OC)c(OC)cc4c2c1)C[C@H]1CC[C@@H](O)CN1C3,IC50,KB,33 nM
same,IC50,DU-145,66 nM
same,IC50,[1],45 nM
same,IC50,A549 [2],82 nM
same,IC50,SK-BR-3,348 nM
COc1ccc2c3c(c4cc(OC)c(OC)cc4c2c1)C[C@H]1CCCCN1C3 [CRYPTOPLEURINE],IC50,[3],1.8 nM
same,IC50,MRC5,14 nM
same,IC50,KB,1.51 nM
same,Activity,A549 [4],Active
same,IC50,DU-145,1.59 nM
same,IC50,[5],5 nM
same,Activity,A549 [6],Active
same,Activity,A549 [7],Active
same,IC50,[8],6.8 nM
same,IC50,A549 [2],1.38 nM
same,IC50,HCT-8,1.91 nM
same,IC50,PC-9,5.5 nM
same,IC50,A549 [9],1.9 nM
CC[C@@]1(O)CCN2Cc3c(c4cc(OC)c(OC)cc4c4cc(OC)ccc34)C[C@H]2C1,IC50,KB,920 nM
same,IC50,DU-145,770 nM
same,IC50,[1],870 nM
same,IC50,A549 [2],990 nM
COc1ccc2c3c(c4cc(OC)c(OC)cc4c2c1)C[C@H]1C[C@H](O)CCN1C3,Activity,A549 [10],Active
same,fold change (FC),A549 [11],<10
same,IC50,[3],8.7 nM
same,IC50,MRC5,98 nM
same,fold change (FC),A549 [12],<10
same,fold change (FC),A549 [13],<10
same,IC50,KB,23 nM
same,fold change (FC),A549 [14],<10
same,fold change (FC),A549 [15],<10
same,fold change (FC),A549 [16],<10
same,fold change (FC),A549 [17],<10
same,Activity,A549 [4],Active
same,IC50,DU-145,11 nM
same,fold change (FC),A549 [18],>10
same,fold change (FC),A549 [19],<10
same,Activity,A549 [20],inactive
same,fold change (FC),A549 [21],<10
same,Activity,A549 [22],Active
same,IC50,[5],58.4 nM
same,Activity,A549 [6],Active
same,fold change (FC),A549 [23],<10
same,fold change (FC),A549 [24],<10
same,fold change (FC),A549 [25],<10
same,fold change (FC),A549 [26],<10
same,Activity,A549 [27],Active
same,Activity,A549 [7],Active
same,fold change (FC),A549 [28],<10
same,IC50,[1],25 nM
same,IC50,[8],43.2 nM
same,IC50,A549 [2],22 nM
same,fold change (FC),A549 [29],<10
same,fold change (FC),A549 [30],<10
same,fold change (FC),A549 [31],<10
same,fold change (FC),A549 [32],<10
same,fold change (FC),A549 [33],<10
same,fold change (FC),A549 [34],<10
same,fold change (FC),A549 [35],<10
same,IC50,SK-BR-3,72 nM
same,fold change (FC),A549 [36],<10
same,fold change (FC),A549 [37],<10
same,fold change (FC),A549 [38],<10
same,IC50,PC-9,8.2 nM
same,fold change (FC),A549 [39],<10
same,IC50,A549 [9],9 nM
COc1ccc2c3c(c4cc(OC)c(OC)cc4c2c1)C[C@H]1C[C@@H](O)CCN1C3,IC50,KB,43 nM
same,IC50,DU-145,59 nM
same,IC50,[1],78 nM
same,IC50,A549 [2],72 nM
same,IC50,SK-BR-3,295 nM
COc1ccc2c3c(c4cc(OC)c(OC)cc4c2c1)C[C@H]1COCCN1C3,IC50,MRC5,252 nM
same,IC50,A549 [9],40 nM
COc1ccc2c3c(c4cc(OC)c(OC)cc4c2c1)C[C@H]1C[C@H](OC)CCN1C3,IC50,KB,100 nM
same,IC50,DU-145,56 nM
same,IC50,[1],66 nM
same,IC50,A549 [2],25 nM
COc1ccc2c3c(c4cc(OC)c(OC)cc4c2c1)C[C@H]1CCC(=O)CN1C3,IC50,KB,734 nM
same,IC50,DU-145,1700 nM
same,IC50,[1],1480 nM
same,IC50,A549 [2],910 nM
same,IC50,SK-BR-3,3340 nM
